Screens: PubChem, several laboratories
Tb hexokinase = blocks Trypanosoma brucei hexokinase 1 activity | recombinant TbHK1, G6PDH-coupled NADH A340 | inhibition, % at 10 µM | actives 0.11% (n = 220,000);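 active means inhibition of 50% or more in the single-dose primary screen; inactive means inhibition below 50%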
sdo1 growth = restores growth of sdo1-depleted yeast; S. cerevisiae sdo1-depleted JHY4D growth rescue, OD600 30 h; stronger effect = higher value; pdr5 snq2 efflux-pump mutant strain; z-score at 10 µM; actives 0.21% (n = 140,000);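 active means z-score above 3 at both the 24 hr and the 30 hr optical density reads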;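 further: z-score against mean and SD of all compound wells on the same plate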
Yeast lifespan up = yeast lifespan extension; AID 775; inhibition of the nicotinamide effect, % at 10 µM; actives 0.68% (n = 130,000); S. cerevisiae growth with nicotinamide, OD615; deaD strain in restrictive glucose medium;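 active means inhibition above a set limit, placed 3 SD over the median of all compounds, cut at about 26% in these data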;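 further: 0% = nicotinamide-treated wells and 100% = cells grown without nicotinamide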
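assay system = DeaD-strain S. cerevisiae | buffer or medium = restrictive glucose medium | reagent = 1.5 mM nicotinamide | compound = 10 µM single point, 0.25% DMSO | incubation = 48 h compound exposure at 30 °C, humidified | signal = OD615 measurement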
Yeast growth inh = yeast BB579 growth reduction in restrictive medium | actives 0.51% (n = 140,000) | S. cerevisiae BB579 growth, OD615, 48 h | inhibition, % at 10 µM;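 active means inhibition above a set limit, 3 SD over the mean compound inhibition, cut at about 44% in these data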
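controls = amphotericin B 10 µg/mL, positive | assay system = DeaD yeast strain BB579 | schedule = 48 h compound exposure at 30 °C after 4 h preincubation | detection = OD615 turbidity measurement | medium = restrictive CSMM-D medium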
p47phox inh = p47phox (human) inhibition; inhibition, % at 24.7 µM; actives 0.53% (n = 220,000); p47phox/p22phox peptide binding, fluorescence polarization, 2 h;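 active means inhibition above about 30%, limit read from the data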;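 further: 0% = p47phox with labelled peptide and 100% = labelled peptide alone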
Target sequence (P14598 whole entry, looked up): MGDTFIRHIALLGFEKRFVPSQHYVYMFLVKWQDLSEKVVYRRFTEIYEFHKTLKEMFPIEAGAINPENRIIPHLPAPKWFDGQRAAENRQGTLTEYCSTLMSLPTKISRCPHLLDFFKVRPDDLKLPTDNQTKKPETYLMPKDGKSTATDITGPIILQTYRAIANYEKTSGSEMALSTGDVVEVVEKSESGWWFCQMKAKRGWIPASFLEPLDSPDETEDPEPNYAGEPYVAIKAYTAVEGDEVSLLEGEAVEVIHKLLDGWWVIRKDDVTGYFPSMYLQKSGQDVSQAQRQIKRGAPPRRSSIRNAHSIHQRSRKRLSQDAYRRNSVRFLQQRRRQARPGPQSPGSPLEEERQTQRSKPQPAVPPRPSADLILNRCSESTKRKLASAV
RBBP9 inh = inhibitors of human serine hydrolase RBBP9. O75884. inhibition, % at 7.94 µM. recombinant RBBP9, FP-Rh probe fluorescence polarization. actives 0.2% (n = 220,000);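 active means inhibition above the campaign mean of all tested compounds plus 3 SD, cut at about 14% in these data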;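 further: plate controls were DMSO wells with RBBP9 for no effect and wells lacking RBBP9 protein for full effect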
Target sequence (O75884 whole entry, looked up): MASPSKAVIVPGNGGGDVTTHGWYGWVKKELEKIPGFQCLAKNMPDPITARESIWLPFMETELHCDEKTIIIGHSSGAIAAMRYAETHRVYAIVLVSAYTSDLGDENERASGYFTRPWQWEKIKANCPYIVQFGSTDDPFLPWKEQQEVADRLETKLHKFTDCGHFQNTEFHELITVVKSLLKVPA
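Controls: DMSO-treated enzyme wells and wells lacking RBBP9 | Material: RBBP9 protein | Technique: Fluorescence polarization | Replication: Single well per compound, no replicates | Buffer or medium: Tris-NaCl-Pluronic buffer, pH 8.0 | Timing: 30 min compound preincubation, 45 min probe labeling, 25 °C | Read-out basis: Percent inhibition from mP, scaled between DMSO and no-protein wells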
* = called active by the depositor; x = no result given; [ ] = another dose, or the depositor's remark. The list is not random: actives were taken first. Their share in the collection is about 1.6%.

SMILES	Tb hexokinase	sdo1 growth	Yeast lifespan up	Yeast growth inh	p47phox inh	RBBP9 inh
NP(=O)(Oc1ccccc1Cl)Oc1ccccc1Cl	3	x	x	x	-7	-5
CN(C)C(Cc1ccccc1)C(=O)c1cccs1 (configuration not stated)	-8	x	x	x	-9	5
CN1C(=O)/C(=C/c2cccn2-c2ccc3ccccc3c2)C(=O)NC1=S	36	-1.1	49*	-10	-47	0
CC(C)N1C(=O)/C(=C/C=C/c2ccco2)C(=O)N(Cc2ccco2)C1=O	15	-0.6	50	-37	-32	-4
O=P(NCc1ccccc1)(Oc1ccccc1)Oc1ccccc1	9	-1.3	27*	-7	4	-2
CN1CCC2(CC1)C(C#N)=C(N)NC(S)=C2C#N	1	0.91	40*	-13	-66	-4
Clc1ccc(COC(Cn2ccnc2)c2ccc(Cl)cc2Cl)c(Cl)c1 (configuration not stated)	19	-2.3	-10	100*	8	-10
O=C(c1ccc(Cl)cc1)C1CCCN(Cc2ccc3nonc3c2)C1 (configuration not stated)	1	x	x	x	48*	-4
COC(=O)C1=Nc2ccccc2/C1=C\c1c(O)n(C)c(=O)n(C)c1=O	-31	x	x	x	-30	-6
OC(c1ccc(F)cc1)(c1ccc(F)cc1)[C@@H]1CCCN1	4	0.69	-14	-42	43*	-6
Cc1ccc(N(C)C(=O)Oc2ccc(C(=O)c3ccc(Cl)cc3)cc2)cc1	1	-0.91	82*	-18	8	-8
C[C@]12CC[C@@H](O)C[C@@H]1CC[C@@H]1[C@@H]2CC[C@]2(C)[C@@H](O)CC[C@@H]12	4	-1.4	29*	-45	1	-4
O=C1C=Cc2ccccc2C1=O	41	-0.55	31*	-32	23	3
CC(C)CC(=O)NC(Oc1ccc(Cl)cc1)C(Cl)(Cl)Cl (configuration not stated)	-7	-1.1	-13	-7	-12	-8
Oc1cc2c(cc1O)[C@H]1c3ccccc3CN[C@@H]1CC2	x	x	x	x	-3	22*
Cc1ccc(/C=C2\C(=O)NC(=S)N(c3ccccc3F)C2=O)s1	-1	-1.6	41*	55*	-15	-10
O=C1NC(=S)N(Cc2ccco2)C(=O)/C1=C\c1cccs1	81*	x	x	x	-97	-2
Oc1c(Br)cc(Br)cc1Oc1ccc(Br)cc1Br	14	-1.5	-5	83*	-4	-3
Cc1ccc(/C=C2/C(=O)NC(=O)N(CCc3ccc(F)cc3)C2=O)o1	3	-0.53	32*	-19	-86	-9
CCCCCc1nc2ccccc2c(=O)n1-c1ccc(Cl)cc1[N+](=O)[O-]	2	-0.32	1	-28	-7	-9
CCOC(=O)c1[nH]ncc1CN1CCCC(C(=O)c2cccc(Cl)c2)C1 (configuration not stated)	0	x	x	x	-4	-1
CC(C)(C)C(O)C(Oc1ccc(Cl)cc1)n1cncn1 (configuration not stated)	8	-2.8	-21	91*	-3	-4
CN(C)c1ccc(/C=C2/C(=N\O)C3CCN2CC3)cc1	-41	x	x	x	-10	2
CCn1nc(-c2cccs2)nc2c(=O)n(C)c(=O)nc1-2	x	-2.6	-15	100*	-5	x
Oc1c(Br)cc(Br)cc1CN1CCN(Cc2ccccc2)CC1	7	-0.87	-11	-22	9	7
SMILES	Tb hexokinase	sdo1 growth	Yeast lifespan up	Yeast growth inh	p47phox inh	RBBP9 inh
C=CCN1C(=O)/C(=C/c2ccc(N3CCOCC3)o2)C(=O)NC1=S	-4	0.46	7	-24	-222	1
OC(c1ccccc1)(c1ccccc1)C1CCNCC1	6	-2.9	-9	-17	-9	-7
CN(C)C=C1C(=O)N(C2CCCCC2)C(=O)N(C2CCCCC2)C1=O	4	-0.13	39*	-33	-11	-9
CCOC(=O)C1=C(NC(=S)NC(=O)c2ccccc2)c2ccccc2CC12CCCC2	4	0.59	-2	-22	3	-4
O=C(Nc1ccc(F)cc1F)c1cccnc1Oc1cccc(C(F)(F)F)c1	-8	0.31	36*	-43	-10	-6
Cn1c(O)c(/C=C2\N=c3ccccc3=C2CCNC(=S)NC2CC2)c(=O)n(C)c1=O	-12	x	x	x	39*	-1
O=C1C2CCN(CC2)C1Cc1ccc(OCc2ccccc2)cc1 (configuration not stated)	-4	x	x	x	-12	4
O=C1NC(=O)C(=Cc2ccc(N3CCOCC3)o2)C(=O)N1	2	x	x	x	58*	-6
CCn1nc(/C=C/c2ccccc2)nc2c(=O)n(C)c(=O)nc1-2	18	x	x	x	-7	-4
Cc1ccc(-c2nc3ccc(Cl)cc3n2OC(=O)N(C)C)cc1	2	-1.9	92*	-44	6	1
COc1ccc(N2C(=O)/C(=C/c3cccs3)C(=O)NC2=S)cc1	2	x	x	x	-3	-13
CCCCn1c(=O)c(C(=O)Nc2cnccn2)c(O)c2ccccc21	-18	-0.92	80*	-36	-2	-4
O=C(Nc1cccc(Br)c1)c1c(O)c2c(n(Cc3ccccc3)c1=O)CCCC2	-13	x	x	x	-8	-1
COc1ccc(CC2(CCc3ccncc3)C(=O)NC(=O)NC2=O)cc1OC	-5	x	x	x	4	6
O=C1NC(=O)N(c2ccc(F)cc2)C(=O)/C1=C/c1ccc(N2CCOCC2)cc1	-46	x	x	x	-13	-6
O=C1OC(c2ccc(Cl)cc2)=N/C1=C\N1CC2CC(C1)c1cccc(=O)n1C2 (configuration not stated)	-94	x	x	x	5	0
C=CCN1C(=O)/C(=C/c2cccs2)C(=O)NC1=S	3	-2	-8	75*	-2	-6
COP(=O)(OC)C(NC(=O)/C=C/c1ccccc1)C(Cl)(Cl)Cl (configuration not stated)	3	x	x	x	-6	-6
c1ccc(-c2ccc(-c3n(-c4ccccn4)c4ccccc4[n+]3-c3ccccn3)cc2)cc1	-8	x	x	x	34*	-13
CC(C)(C)NC(=O)C1CC2CCCCC2CN1 (configuration not stated)	-2	x	x	x	-9	-4
CC(=O)N1N=C2C3CCN(CC3)C2C1c1ccc(F)cc1 (configuration not stated)	0	x	x	x	-17	-7
Cc1ccc(N2C(=O)NC(=O)/C(=C\c3ccc([N+](=O)[O-])o3)C2=O)cc1	7	x	x	x	-97	-12
